Measured values as given in ChEMBL document CHEMBL1821653, “Alcohol-, diol-, and carbohydrate-substituted indenoisoquinolines as topoisomerase I inhibitors: investigating the relationships involving stereochemistry, hydrogen bonding, and biological activity” (2011).

How the values were obtained:
[1] = biological target: T1, DNA topoisomerase 1 (Homo sapiens) (UniProt P11387); assay: Inhibition of recombinant human TOP1 mediated DNA cleavage after 20 mins by gel electrophoresis relative to camptothecin; set-up: concentration or dose not given beside the values
T1 sequence (whole entry): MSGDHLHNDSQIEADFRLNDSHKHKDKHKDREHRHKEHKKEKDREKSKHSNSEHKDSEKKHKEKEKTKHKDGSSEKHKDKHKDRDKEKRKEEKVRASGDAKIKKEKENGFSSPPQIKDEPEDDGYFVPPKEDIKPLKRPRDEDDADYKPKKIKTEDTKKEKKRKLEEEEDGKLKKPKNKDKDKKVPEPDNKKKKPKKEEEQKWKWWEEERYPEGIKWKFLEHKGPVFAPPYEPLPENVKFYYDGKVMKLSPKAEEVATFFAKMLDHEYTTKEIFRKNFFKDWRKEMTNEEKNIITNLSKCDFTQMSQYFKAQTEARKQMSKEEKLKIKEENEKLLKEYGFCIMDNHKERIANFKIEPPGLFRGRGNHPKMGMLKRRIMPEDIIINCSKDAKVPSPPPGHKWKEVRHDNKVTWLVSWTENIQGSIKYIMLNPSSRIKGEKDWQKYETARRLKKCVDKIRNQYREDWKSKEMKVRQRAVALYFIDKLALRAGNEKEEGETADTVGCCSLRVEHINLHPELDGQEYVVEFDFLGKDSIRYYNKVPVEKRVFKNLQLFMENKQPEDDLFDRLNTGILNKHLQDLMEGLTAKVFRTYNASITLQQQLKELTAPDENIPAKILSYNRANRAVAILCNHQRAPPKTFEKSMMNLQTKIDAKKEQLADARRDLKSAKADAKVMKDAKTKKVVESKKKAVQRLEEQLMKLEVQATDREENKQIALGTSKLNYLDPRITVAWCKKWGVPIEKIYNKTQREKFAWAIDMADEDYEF
Method in brief: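 117-bp oligonucleotide containing Top1 cleavage sites, 3'-end labeled with [α-32P]-dGTP by Klenow fill-in. About 2 nM substrate incubated with recombinant Top1 and various compound concentrations for 20 min at 25 °C in 10 mM Tris-HCl pH 7.5, 50 mM KCl, 5 mM MgCl2, 0.1 mM EDTA, 15 μg/mL BSA. Stopped with 0.5% SDS, run on 20% denaturing PAGE, phosphorimaged.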

[2] = test system: HOP-62; assay: Antiproliferative activity against human HOP62 cells by SRB assay; assay type: functional
Method in brief: (§1)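 NCI 60-cell-line human tumor panel. Compounds first screened at one dose of 10^-5 M. Selected compounds then tested at five concentrations from 10^-8 to 10^-4 M. GI50 is the concentration giving 50% growth inhibition. GI50 values outside the tested range are assigned 10^-8 M or 10^-4 M.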

[3] = test system: HCT-116; assay: Antiproliferative activity against human HCT116 cells by SRB assay; assay type: functional; method in brief: as §1
[4] = test system: SF-539; assay: Antiproliferative activity against human SF539 cells by SRB assay; assay type: functional; method in brief: as §1
[5] = test system: UACC-62; assay: Antiproliferative activity against human UACC62 cells by SRB assay; assay type: functional; method in brief: as §1
[6] = test system: OVCAR-3; assay: Antiproliferative activity against human OVCAR3 cells by SRB assay; assay type: functional; method in brief: as §1
[7] = test system: SN12C; assay: Antiproliferative activity against human SN12C cells by SRB assay; assay type: functional; method in brief: as §1
[8] = test system: DU-145; assay: Antiproliferative activity against human DU145 cells by SRB assay; assay type: functional; method in brief: as §1
[9] = test system: MCF7; assay: Antiproliferative activity against human MCF7 cells by SRB assay; assay type: functional; method in brief: as §1

Row | SMILES | inhibition [1] [%] | GI50 [2] [µM] | GI50 [3] [µM] | GI50 [4] [µM] | GI50 [5] [µM] | GI50 [6] [µM] | GI50 [7] [µM] | GI50 [8] [µM] | GI50 [9] [nM]
1 | C[C@H](CO)n1c2c(c3ccccc3c1=O)C(=O)c1ccccc1-2 | 20 | – | – | – | – | – | – | – | –
2 | O=C1c2ccccc2-c2c1c1ccccc1c(=O)n2C[C@@H](O)CO | 50 | 3.79 | 4.47 | 5.72 | 4.36 | 16.1 | 3.77 | 2.34 | 3040
3 | O=C1c2ccccc2-c2c1c1ccccc1c(=O)n2C[C@H](O)[C@@H](O)[C@@H](O)[C@H](O)CO | 20 | – | – | – | – | – | – | – | –
4 | O=C1c2ccccc2-c2c1c1ccc([N+](=O)[O-])cc1c(=O)n2C[C@H](O)[C@@H](O)[C@H](O)[C@H](O)CO | > 95 | 7.35 | 5.08 | 2.61 | 2.98 | 4.26 | 17.7 | 4.76 | 880
5 | C[C@@H](CO)n1c2c(c3ccccc3c1=O)C(=O)c1ccccc1-2 | 50 | – | – | – | – | – | – | – | –
6 | COc1cc2c3c(n(CCCNCCO)c(=O)c2cc1OC)-c1cc2c(cc1C3=O)OCO2 [LMP-744] | > 95 | – | – | 0.04 | – | 0.5 | – | – | < 10
7 | O=C1c2ccccc2-c2c1c1ccccc1c(=O)n2C[C@H](O)[C@H](O)[C@H](O)[C@H](O)CO | – | 3.23 | 4.17 | 5.75 | 2.95 | 13.8 | 3.39 | 3.31 | 1780
8 | O=C1c2ccccc2-c2c1c1ccccc1c(=O)n2C[C@H](O)CO | 75 | 5.01 | – | 7.41 | 5.37 | 14.5 | 6.92 | 5.75 | 4900
9 | CC[C@@]1(O)C(=O)OCc2c1cc1n(c2=O)Cc2cc3ccccc3nc2-1 [CAMPTOTHECIN] | – | – | – | – | – | – | – | – | 10
10 | C[C@H](O)Cn1c2c(c3ccccc3c1=O)C(=O)c1ccccc1-2 | 75 | – | – | – | – | – | – | – | –
11 | CC(CO)n1c2c(c3ccccc3c1=O)C(=O)c1ccccc1-2 (racemic) | 20 | 17.6 | 15.9 | 14.4 | 11.7 | 25.7 | 37.1 | 23.7 | 34400
12 | COc1cc2c3c(n(CCCN4CCOCC4)c(=O)c2cc1OC)-c1cc2c(cc1C3=O)OCO2 [INDOTECAN] | > 95 | – | – | – | – | – | – | – | 370
13 | NCC(O)Cn1c2c(c3ccccc3c1=O)C(=O)c1ccccc1-2 (racemic) | 50 | 0.276 | 0.263 | 0.344 | 0.318 | 1.32 | 0.206 | 0.13 | 198
14 | O=C1c2ccccc2-c2c1c1ccccc1c(=O)n2CC(O)CO (racemic) | 50 | 7.76 | 4.36 | 5.89 | 7.58 | 18.6 | 2.95 | 2.88 | 3550
15 | O=C1c2ccccc2-c2c1c1ccccc1c(=O)n2C[C@H](O)[C@H](O)[C@H](O)CO | 0 | 2.95 | 3.39 | 2.14 | 3.23 | 13.5 | 2.4 | 1.32 | 1380
16 | O=C1c2ccccc2-c2c1c1ccc([N+](=O)[O-])cc1c(=O)n2C[C@H](O)CO | > 95 | 0.089 | 0.025 | 0.157 | 0.098 | 0.309 | 0.241 | 0.04 | 16
17 | O=C1c2ccccc2-c2c1c1ccccc1c(=O)n2C[C@H](O)[C@@H](O)[C@H](O)[C@H](O)CO | 50 | – | – | – | – | – | – | – | –
18 | COc1cc2c3c(n(CCCn4ccnc4)c(=O)c2cc1OC)-c1cc2c(cc1C3=O)OCO2 [INDIMITECAN] | > 95 | – | – | – | – | – | – | – | 10
19 | O=C1c2ccccc2-c2c1c1ccccc1c(=O)n2C[C@H](O)[C@@H](O)[C@H](O)CO | 50 | 3.23 | 3.39 | 7.94 | 2.88 | 24 | 2.24 | – | 1740
20 | O=C1c2ccccc2-c2c1c1ccccc1c(=O)n2C[C@@H](O)[C@@H](O)[C@H](O)[C@H](O)CO | 20 | – | – | – | – | – | – | – | –
21 | C[C@@H](O)Cn1c2c(c3ccccc3c1=O)C(=O)c1ccccc1-2 | 75 | 3.39 | 5.52 | 6.31 | 10.2 | 21.4 | 9.33 | 8.32 | 3230
22 | O=C1c2ccccc2-c2c1c1ccccc1c(=O)n2C[C@@H](O)[C@H](O)[C@H](O)CO | 50 | 8.71 | – | 7.59 | 7.41 | > 100 | 20 | 16.6 | 4570
23 | O=C(CO)Cn1c2c(c3ccccc3c1=O)C(=O)c1ccccc1-2 | 20 | 40.7 | 30.9 | 20 | 58.9 | 5.23 | 81.3 | 17.8 | 32300
24 | COc1cc2c3c(n(C[C@H](O)CO)c(=O)c2cc1OC)-c1ccccc1C3=O | 75 | 0.336 | 0.23 | 0.214 | 0.144 | 0.287 | 0.501 | 0.419 | 97
25 | COc1cc2c3c(n(C)c(=O)c2cc1OC)-c1cc2c(cc1C3=O)OCO2 | – | 1.3 | 35 | – | 4.2 | – | 68 | 37 | 1580
26 | O=C1c2ccccc2-c2c1c1ccccc1c(=O)n2C[C@@H](O)[C@@H](O)[C@H](O)CO | 75 | 6.46 | 3.39 | 11.2 | 6.31 | 13.2 | 5.01 | 3.98 | 1900
